One series relates to HT-29. The experiment in a line: Cytotoxicity against human HT-29 cells assessed as growth inhibition after 48 hrs by sulforhodamine B assay. The series is classed as functional. Particulars: HT-29, 48 h. The method, boiled down:
(§1)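 Cells seeded at 7.5 × 10^3 per well. Samples were dissolved in DMSO, aliquoted and stored at −20 °C. GI50 values are means of three independent experiments, each run in triplicate. Doxorubicin served as positive control.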
For orientation: The SRB assay estimates cell density from bound dye.

In a further series the test system is HepG2. The experiment in a line: Cytotoxicity against human HepG2 cells assessed as growth inhibition after 48 hrs by sulforhodamine B assay. The series is classed as functional. Conditions: HepG2, 48 h. The essentials:
as §1

Series [1] is described as follows: Cytotoxicity against human NCI-ADR-RES cells assessed as growth inhibition after 48 hrs by sulforhodamine B assay. The series is classed as functional. The method, boiled down:
as §1

The test system of a further series is MCF7. The experiment in a line: Cytotoxicity against human MCF7 cells assessed as growth inhibition after 48 hrs by sulforhodamine B assay. Particulars: MCF7, 48 h. The series is classed as functional. The essentials: as §1
Series [2] in a line: Cytotoxicity against human PC3 cells assessed as growth inhibition after 48 hrs by sulforhodamine B assay. The series is classed as functional. Particulars: PC-3, 48 h. The essentials: as §1
The subject of the next series is 786-0. The experiment in a line: Cytotoxicity against human 786-0 cells assessed as growth inhibition after 48 hrs by sulforhodamine B assay. The series is classed as functional. Particulars: 786-0, 48 h. The method, boiled down:
as §1

A short description of series [3]: Cytotoxicity against mouse NIH/3T3 cells assessed as growth inhibition after 48 hrs by sulforhodamine B assay. The series is classed as cell-based, NIH3T3. The method, boiled down: as §1

In brackets after ≈: the same amount, converted by molar mass. Residues, ends and D or L forms follow the SMILES beside them. Some results are limits rather than exact numbers.

The source of these data is ChEMBL document CHEMBL3745635, “Cytotoxic Orbitide from the Latex of Croton urucurana” (J Nat Prod, 2015).

As for `COc1cccc2c1C(=O)c1c(O)c3c(c(O)c1C2=O)C[C@@](O)(C(=O)CO)C[C@@H]3O[C@H]1C[C@H](N)[C@H](O)[C@H](C)O1` [DOXORUBICIN], the GI50 amounted to 0.85 µg/mL (≈ 1.56 µM) with HT-29; 0.25 µg/mL (≈ 0.46 µM) in the series on HepG2; 5.1 µM in series [1]; 0.07 µg/mL (≈ 0.129 µM) in the series on MCF7; 0.22 µg/mL (≈ 0.405 µM) in series [2]; 0.15 µg/mL (≈ 0.276 µM) in the series on 786-0. In addition, the GI50 at 48 h in series [3] amounted to 4 µM.
`CC(C)C[C@@H]1NC(=O)[C@H](CO)NC(=O)CNC(=O)[C@H](CC(C)C)NC(=O)[C@H](CC(N)=O)NC(=O)CNC(=O)[C@H](Cc2ccccc2)NC(=O)[C@H](C)NC(=O)CNC1=O` (cyclo(AFGNLGSLG)): the 50% growth inhibitory concentration (GI50) with HT-29 is 37.3 µg/mL (≈ 45.6 µM); in the series on HepG2 it was 41.3 µg/mL (≈ 50.6 µM); in series [1], 4.8 µM; in the series on MCF7 it was 35.5 µg/mL (≈ 43.4 µM); in series [2] it was 29.8 µg/mL (≈ 36.5 µM); in the series on 786-0 it was 18.7 µg/mL (≈ 22.9 µM). Further, in series [3], the GI50 at 48 h is more than 306 µM.

A word on the GI50: it is the concentration that inhibits growth by half.
